Our source for the folding enthalpy and Tm values is the array DNA melting data of Ke et al. (doi:10.1101/2024.01.08.574731).

The nature of data set [1]: folding enthalpy; higher = less favourable; fluorescence melt of hairpins on a sequencing array, two-state fit. As to conditions: sodium 0.088 M. The essentials:
(§1)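 On a sequenced MiSeq flow cell, library hairpins with annealed Cy3 and quencher oligos were imaged for Cy3 fluorescence in 2.5 °C steps up to 60 °C, in 50 mM Na-HEPES pH 8.0, 25 mM NaCl. Normalisation used pre-quench Cy3 and control constructs. Bootstrapped two-state fits gave melting temperature and folding enthalpy, combined by inverse variance across four replicates and with fitted temperatures raised by 9.35 °C to match UV melts.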

Data set [2] can be described thus: melting temperature; fluorescence melt of hairpins on a sequencing array, two-state fit, raised by 9.35 °C to match UV melts. The settings on record: sodium 0.088 M. Summed up:
as §1

In the case of TGGGAGAAATCCCA (((((....))))), the folding enthalpy in data set [1] was -19.5 kcal/mol. The Tm in data set [2] was found to be 40.7 °C.
On the same counts, the results for TGGTAGAAATACCA (((((....))))) are -12.8 kcal/mol and 36.8 °C.
For TGTAAGAAATTACA (((((....))))) the same measures were -7.98 kcal/mol and 20.6 °C.
As to TGTAGGAAACTACA (((((....))))), in data set [1], the folding enthalpy was -16.9 kcal/mol. In addition, in data set [2], the Tm is 36.9 °C.
For TGTTGGAAACAACA (((((....))))) the same measures were -18.5 kcal/mol and 42.9 °C.
On the same counts, the results for TGTTTGAAAAAACA (((((....))))) are -8.4 kcal/mol and 29.3 °C.
For TTAGTGAAAACTAA (((((....))))) the same measures were -8.57 kcal/mol and 27.8 °C.
As to TTATGGAAACATAA (((((....))))), the folding enthalpy in data set [1] is -8.55 kcal/mol. The Tm in data set [2] stood at 22.8 °C.
On the same counts, the results for TTCCCGAAAGGGAA (((((....))))) are -24 kcal/mol and 56.1 °C.
On the same counts, the results for TTCCTGAAAAGGAA (((((....))))) are -15 kcal/mol and 39.9 °C.
On the same counts, the results for TTGTAGAAATACAA (((((....))))) are -6.32 kcal/mol and 24.9 °C.
As to TTTCCGAAAGGAAA (((((....))))), the folding enthalpy in data set [1] is -19 kcal/mol. In addition, the Tm in data set [2] worked out at 49.3 °C.
